Calls of active or inactive are those of the source. The calls are words filed in the database; no cut-off is given here.
Columns and labels:
[1] = tested on: SN12C; assay: Cytotoxicity against human SN12C assessed as growth inhibition at 10 uM by NCI protocol relative to control; assay type: functional; conditions: read-out: GI
How it was run: (§1)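 Run by the NCI under its standard protocol: one dose of 10 μM against a sixty-line panel from nine human tumour tissues. Result given as percent growth inhibition of treated cells relative to untreated cells.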

[2] = tested on: SNB-75; assay: Cytotoxicity against human SNB-75 assessed as growth inhibition at 10 uM by NCI protocol relative to control; assay type: functional; conditions: read-out: GI; how it was run: as §1
[3] = tested on: HCT-15; assay: Cytotoxicity against human HCT-15 assessed as growth inhibition at 10 uM by NCI protocol relative to control; assay type: functional; conditions: read-out: GI
How it was run: (§2)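 Run by NCI as a single-dose screen at 10 μM across the sixty-cell-line panel, which covers nine human tumour tissue types. The read-out is percent growth inhibition of treated cells relative to untreated cells.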

[4] = tested on: NCI-H226; assay: Cytotoxicity against human NCI-H226 assessed as growth inhibition at 10 uM by NCI protocol relative to control; assay type: functional; conditions: read-out: GI; how it was run: as §2
[5] = tested on: A498; assay: Cytotoxicity against human A498 assessed as growth inhibition at 10 uM by NCI protocol relative to control; assay type: functional; conditions: read-out: GI; how it was run: as §2
[6] = tested on: RXF 393; assay: Cytotoxicity against human RXF 393 assessed as growth inhibition at 10 uM by NCI protocol relative to control; assay type: functional; conditions: read-out: GI; how it was run: as §2
[7] = tested on: HCC 2998; assay: Cytotoxicity against human HCC-2998 assessed as growth inhibition at 10 uM by NCI protocol relative to control; assay type: functional; conditions: read-out: GI; how it was run: as §2
[8] = tested on: SK-MEL-2; assay: Cytotoxicity against human SK-MEL-2 assessed as growth inhibition at 10 uM by NCI protocol relative to control; assay type: functional; conditions: read-out: GI; how it was run: as §2
[9] = tested on: MDA-MB-468; assay: Cytotoxicity against human MDA-MB-468 assessed as growth inhibition at 10 uM by NCI protocol relative to control; assay type: functional; conditions: read-out: GI; how it was run: as §2
[10] = tested on: SF-268; assay: Cytotoxicity against human SF-268 assessed as growth inhibition at 10 uM by NCI protocol relative to control; assay type: functional; conditions: read-out: GI; how it was run: as §2
[11] = tested on: HOP-92; assay: Cytotoxicity against human HOP-92 assessed as growth inhibition at 10 uM by NCI protocol relative to control; assay type: functional; how it was run: as §2
[12] = tested on: SK-MEL-28; assay: Cytotoxicity against human SK-MEL-28 assessed as growth inhibition at 10 uM by NCI protocol relative to control; assay type: functional; conditions: read-out: GI; how it was run: as §2
[13] = tested on: COLO 205; assay: Cytotoxicity against human COLO 205 assessed as growth inhibition at 10 uM by NCI protocol relative to control; assay type: functional; conditions: read-out: GI; how it was run: as §2
[14] = tested on: NCI-H522; assay: Cytotoxicity against human NCI-H522 assessed as growth inhibition at 10 uM by NCI protocol relative to control; assay type: functional; conditions: read-out: GI; how it was run: as §2
[15] = tested on: SK-MEL-5; assay: Cytotoxicity against human SK-MEL-5 assessed as growth inhibition at 10 uM by NCI protocol relative to control; assay type: functional; conditions: read-out: GI; how it was run: as §2
[16] = tested on: IGROV-1; assay: Cytotoxicity against human IGROVI assessed as growth inhibition at 10 uM by NCI protocol relative to control; assay type: functional; conditions: read-out: GI; how it was run: as §2
[17] = tested on: SF-295; assay: Cytotoxicity against human SF-295 assessed as growth inhibition at 10 uM by NCI protocol relative to control; assay type: functional; conditions: read-out: GI; how it was run: as §2
[18] = tested on: DU-145; assay: Cytotoxicity against human DU-145 assessed as growth inhibition at 10 uM by NCI protocol relative to control; assay type: functional; conditions: read-out: GI; how it was run: as §2
[19] = tested on: BT-549; assay: Cytotoxicity against human BT-549 assessed as growth inhibition at 10 uM by NCI protocol relative to control; assay type: functional; conditions: read-out: GI; how it was run: as §2
[20] = tested on: 786-0; assay: Cytotoxicity against human 786-0 assessed as growth inhibition at 10 uM by NCI protocol relative to control; assay type: functional; conditions: read-out: GI; how it was run: as §2
[21] = tested on: SR; assay: Cytotoxicity against human SR assessed as growth inhibition at 10 uM by NCI protocol relative to control; assay type: functional; conditions: read-out: GI; how it was run: as §1
[22] = tested on: U-251; assay: Cytotoxicity against human U251 assessed as growth inhibition at 10 uM by NCI protocol relative to control; assay type: functional; conditions: read-out: GI; how it was run: as §1
[23] = tested on: HT-29; assay: Cytotoxicity against human HT29 assessed as growth inhibition at 10 uM by NCI protocol relative to control; assay type: functional; conditions: read-out: GI; how it was run: as §2
[24] = tested on: NCI-H322M; assay: Cytotoxicity against human NCI-H322M assessed as growth inhibition at 10 uM by NCI protocol relative to control; assay type: functional; conditions: read-out: GI; how it was run: as §2
[25] = tested on: SK-OV-3; assay: Cytotoxicity against human SK-OV-3 assessed as growth inhibition at 10 uM by NCI protocol relative to control; assay type: functional; conditions: read-out: GI; how it was run: as §2
[26] = tested on: T47D; assay: Cytotoxicity against human T47D cells assessed as reduction in cell viability after 3 hrs by MTT assay
[27] = tested on: HL-60; assay: Cytotoxicity against human HL60 assessed as growth inhibition at 10 uM by NCI protocol relative to control; assay type: functional; conditions: read-out: GI; how it was run: as §2
[28] = tested on: UACC-257; assay: Cytotoxicity against human UACC-257 assessed as growth inhibition at 10 uM by NCI protocol relative to control; assay type: functional; conditions: read-out: GI; how it was run: as §1
[29] = tested on: A549; assay: Cytotoxicity against human A549 assessed as growth inhibition at 10 uM by NCI protocol relative to control; assay type: functional; conditions: read-out: GI; how it was run: as §2
[30] = tested on: T47D; assay: Cytotoxicity against human T-47D assessed as growth inhibition at 10 uM by NCI protocol relative to control; assay type: functional; conditions: read-out: GI; how it was run: as §1
[31] = tested on: NCI-H460; assay: Cytotoxicity against human NCI-H460 assessed as growth inhibition at 10 uM by NCI protocol relative to control; assay type: functional; conditions: read-out: GI; how it was run: as §2
[32] = tested on: EKVX; assay: Cytotoxicity against human EKVX assessed as growth inhibition at 10 uM by NCI protocol relative to control; assay type: functional; conditions: read-out: GI; how it was run: as §2
[33] = tested on: NCI-H23; assay: Cytotoxicity against human NCI-H23 assessed as growth inhibition at 10 uM by NCI protocol relative to control; assay type: functional; conditions: read-out: GI; how it was run: as §2
[34] = tested on: OVCAR-3; assay: Cytotoxicity against human OVCAR-3 assessed as growth inhibition at 10 uM by NCI protocol relative to control; assay type: functional; conditions: read-out: GI; how it was run: as §2
[35] = tested on: UO-31; assay: Cytotoxicity against human UO31 assessed as growth inhibition at 10 uM by NCI protocol relative to control; assay type: functional; conditions: read-out: GI; how it was run: as §1
[36] = tested on: NCI/ADR-RES; assay: Cytotoxicity against human NCl/ADR-RES assessed as growth inhibition at 10 uM by NCI protocol relative to control; assay type: functional; conditions: read-out: GI; how it was run: as §2
[37] = tested on: CAKI-1; assay: Cytotoxicity against human Caki1 assessed as growth inhibition at 10 uM by NCI protocol relative to control; assay type: functional; conditions: read-out: GI; how it was run: as §2
[38] = tested on: M14; assay: Cytotoxicity against human M14 assessed as growth inhibition at 10 uM by NCI protocol relative to control; assay type: functional; conditions: read-out: GI; how it was run: as §2
[39] = tested on: KM12; assay: Cytotoxicity against human KM12 assessed as growth inhibition at 10 uM by NCI protocol relative to control; assay type: functional; conditions: read-out: GI; how it was run: as §2
[40] = tested on: LOX IMVI; assay: Cytotoxicity against human LOX IMVI assessed as growth inhibition at 10 uM by NCI protocol relative to control; assay type: functional; conditions: read-out: GI; how it was run: as §2
[41] = tested on: Malme-3M; assay: Cytotoxicity against human MALME-3M assessed as growth inhibition at 10 uM by NCI protocol relative to control; assay type: functional; conditions: read-out: GI; how it was run: as §2
[42] = tested on: PC-3; assay: Cytotoxicity against human PC3 assessed as growth inhibition at 10 uM by NCI protocol relative to control; assay type: functional; conditions: read-out: GI; how it was run: as §2
[43] = tested on: K562; assay: Cytotoxicity against human K-562 assessed as growth inhibition at 10 uM by NCI protocol relative to control; assay type: functional; conditions: read-out: GI; how it was run: as §2

O=C(CN1CCN(c2cc(=O)n(-c3ccccc3)c3ccccc23)CC1)Nc1nc(-c2ccccc2)cs1
inhibition of growth at 10 µM [1]: 17.9% | inhibition of growth at 10 µM [2]: 28.4% | inhibition of growth at 10 µM [3]: 74.8% | inhibition of growth at 10 µM [4]: 51.8% | inhibition of growth at 10 µM [5]: 33.8% | inhibition of growth at 10 µM [6]: 23.1% | inhibition of growth at 10 µM [7]: 18.2% | inhibition of growth at 10 µM [8]: 11.1% | inhibition of growth at 10 µM [9]: 86.7% | inhibition of growth at 10 µM [10]: 20.8% | growth inhibition (GI) [11]: inactive | inhibition of growth at 10 µM [12]: 28.8% | inhibition of growth at 10 µM [13]: 39.9% | inhibition of growth at 10 µM [14]: 33.5% | inhibition of growth at 10 µM [15]: 94.7% | inhibition of growth at 10 µM [16]: 32.5% | inhibition of growth at 10 µM [17]: 33.3% | inhibition of growth at 10 µM [18]: 27.3% | inhibition of growth at 10 µM [19]: 33% | inhibition of growth at 10 µM [20]: 10.7% | inhibition of growth at 10 µM [21]: 48.7% | inhibition of growth at 10 µM [22]: 40.8% | inhibition of growth at 10 µM [23]: 27% | inhibition of growth at 10 µM [24]: 10.6% | inhibition of growth at 10 µM [25]: 29.2% | IC50 [26]: 10.3 µM | inhibition of growth at 10 µM [27]: 62.9% | inhibition of growth at 10 µM [28]: 51.5% | inhibition of growth at 10 µM [29]: 43.8% | inhibition of growth at 10 µM [30]: 83.4% | inhibition of growth at 10 µM [31]: 67.8% | inhibition of growth at 10 µM [32]: 54.5% | inhibition of growth at 10 µM [33]: 39.2% | inhibition of growth at 10 µM [34]: 27.5% | inhibition of growth at 10 µM [35]: 58.4% | inhibition of growth at 10 µM [36]: 37.3% | inhibition of growth at 10 µM [37]: 38.6% | inhibition of growth at 10 µM [38]: 26.6% | inhibition of growth at 10 µM [39]: 37% | inhibition of growth at 10 µM [40]: 50.5% | inhibition of growth at 10 µM [41]: 30.3% | inhibition of growth at 10 µM [42]: 67.5% | inhibition of growth at 10 µM [43]: 77.6%

— ChEMBL document CHEMBL4819122, “Novel 4-(piperazin-1-yl)quinolin-2(1H)-one bearing thiazoles with antiproliferative activity through VEGFR-2-TK inhibition” (Bioorg Med Chem, 2021)
